Results as given in the EternaBench riboswitch data.

Tested on: MS2 coat protein
Assay: apparent Kd, MS2 coat protein; higher = weaker binding; RNA-MaP array; FMN 200 µM where present
In short: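 Two titrations, one without ligand and one with constant ligand, were run with SNAP-549-labelled MS2 coat protein from 0.7 or 1.5 nM, doubling to 3 µM. The targets were designs transcribed by stalled E. coli RNA polymerase on Illumina sequencing-chip clusters, in 100 mM Tris-HCl pH 7.5, 80 mM KCl, 4 mM MgCl2, BSA, DTT, yeast tRNA and Tween-20. The apparent Kd is the median of filtered per-cluster binding-curve fits, with green signal normalised to red-channel RNA signal and control-cluster median Fmax.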

[1] = designed as: ON switch for flavin mononucleotide, no ligand
[2] = ligand present: flavin mononucleotide, designed as: ON switch for flavin mononucleotide
[3] = designed as: OFF switch for flavin mononucleotide, no ligand
[4] = ligand present: flavin mononucleotide, designed as: OFF switch for flavin mononucleotide

Row | Sequence | apparent Kd [1] [µM] | apparent Kd [2] [µM] | apparent Kd [3] [µM] | apparent Kd [4] [µM]
1 | ACCGAAUGAACAUGAGGAUCACCCAUGUACAGGAAACUGAAUGAGGAUAUCGAUAGCAAAGCUAUCGAGAAGGCAUGGGUCGGU | 0.285 | 0.0697 |  | 
2 | GUUUAUUAUUAGAAGGUGCCAGCGAGAGCUGCACAUGAGGAUCACCCAUGUUGUCGGUGACGACGCAAGGAUAUGGUGGUGGAU | 0.3 | 0.0915 |  | 
3 | UUGCGGUAGGAGAAGGACAGAGGCUUAAUUACAUACAUGAGGAUCACCCAUGUAGGAUAUCCUACCUAACGCGGACUCCUCCUG |  |  | 0.00682 | 0.00725
4 | GGGUUGUGAGGAUAUUAGUUGUACGUCAAUAGACGUAUGGGUGAGAAGGCACAUGAGGAUCACCCAUGUUCCUG |  |  |  | 0.126
5 | CAAUUUAUAACAGGAUAUAUAAUACAAUAGUUAAUAGAAGGGUUUAAUACAUGAGGAUCACCCAUGUCAUGUGUCAUAAUUACC |  |  | 0.0348 | 0.0305
6 | GCAGCAAUCUAAAACAUGAGGAUCACCCAUGUCGAGAGAUAUGAGGAUAUGCAUCGGAUGAAGAUGCAGAAGGCAUUGUGCUGC | 0.00866 | 0.00635 |  | 
7 | UGACGGAGCAGAGGAUAUACAUGAGGAUCACCCAUGUAAAUGAAAGAUAGCAGCAAAGCUGCAAUGUAGAAGGCUGCUCCGUCA |  |  | 0.0298 | 0.0849
8 | GCGGAAGGCACAGGAUAUCGUCCUUAGUUGGUACGAGAAGGGUGGCGCUGCCACAUGAGGAUCACCCAUGUGCCUUGACUAUAG | 0.245 | 1.18 |  | 
9 | UUGCUACAUGAGGAUCACCCAUGUCAGGAUAUUGUGUAUAGCGUGGAAGCUCUGUCGAUAAGAAGGGACUGUCU |  |  | 0.0256 | 0.0233
10 | UAUAUAUAGUAAGGAUAUGUAUAUAUUCUAUAAACAGAAGGUACUGACAUGAGGAUCACCCAUGUUUUAGUGUGGGCAUGUAGA |  |  | 0.0339 | 0.0305
11 | AAUUUACAGCUAGGAUAUACAUGAGGAUCACCCAUGUAAUCAUAGGAUGUUAUCAUUGUAUGAGUGUAGAAGGAGCAAAUAAGA |  |  | 0.00673 | 0.00674
12 | UCGGCGCGAGGAUAUACGUUUGCUUUUUUUUGUUUUUGUGUACAUGAGGAUCACCCAUGUAGAAGGCGCGCCGC |  |  | 0.0181 | 0.0249
13 | UUUUUAUUUGAAGGAUAUACUUAACAUGAGGAUCACCCAUGUGGUGUUGUGAGUGAGUGAGUUUAGUAGAAGGUCAAUUCUUUU |  |  | 0.401 | 0.696
14 | GAUAAGCUAGGAUAUACAUAUUAUUUAAUAUCCUCAUUAAUACAUGAGGAUCACCCAUGUAGAAGGAGCAAUAG |  |  | 0.127 | 0.272
15 | UUAAAUCAUGUAGGAUAUGCAUGGCGAAGCUACGCAGAAGGACAUGAGGAUCACCCAUGUUCGAGCUACCGAGUUCGGUGGCAA |  |  | 0.0219 | 0.122
16 | AUCAGCUCGUCAGGAUAUAAGUCACUGCGUCAGCAGUGUGGUAAGAUCACAUGAGGAUCACCCAUGUAGAAGGGACGAGCUGAU |  |  | 0.0118 | 0.0467
17 | CCUCUACAUGAGGAUCACCCAUGUCAGGAUAUCGUGUGUUUUUUUUCGGCCGCGCGUGCGAGAAGGGACGUCUU |  |  | 0.0319 | 0.032
18 | GUUAGGCAUGUAGGAUAUCCAUUGCGUCGCGUUGGAGAAGGGCAGCACACAUGAGGAUCACCCAUGUGGUCUCCCAUGAUGUGU |  |  | 0.215 | 0.254
19 | AAAUUUAACGAAGGAUAUGGUUACAUGAGGAUCACCCAUGUAUAUUUUGUGAUCUUGUUAAAGUACCAGAAGGUCGUAUACAUA |  |  | 0.173 | 0.4
20 | UGUUACUAGUAAGGAUAUACUAGCGAUAAGCUAGUAGAAGGUACAGUCUUUUGUAUAACAUGUUUACAUGAGGAUCACCCAUGU | 0.0106 | 0.00802 |  | 
21 | AUGCUGUCAGGAUAUCGUUAAUUUAGUUGUUUGUAUUAGUUCGAGAAGGGACAUGAGGAUCACCCAUGUUUGUA |  |  | 0.0308 | 0.0374
22 | UUUCCCUGUGUGAGGAUAUACUUGUUUGGGUUUUUGUAGAAGGCACAUGAGGAUCACCCAUGUAUUUUGUCGUG |  |  | 0.0431 | 0.111
23 | GUUUUCGCAUGAGGAUAUGCUCGCAUUUCAAGAGCAGAAGGUAUGUCUAUAGACAUGAGGAUCACCCAUGUAUCUAACUUUGAA | 0.352 | 0.065 |  | 
24 | UCUCGGUGUUCAGGAUAUGCAUCAAGGUUGUACGCAGAAGGGAACAUGAGGAUCACCCAUGUGUCCGAGCUGGGACGAGGGACG |  |  | 0.0379 | 0.188
25 | GCACUUUUAUUUGAACCGAUACGAACAUGAGGAUCACCCAUGUAGGAUAUGCUUAAAGUUGUGAUGCAGAAGGACAUUUAGUGC |  |  | 0.00918 | 0.0107
26 | AGACUGCGUAGAAUUAGCAGCCGGCAGGAUAUGACAUGAGGAUCACCCAUGUGAACUCCAUUGGGUCAGAAGGGCCACGACACA |  |  | 0.0218 | 0.147
27 | CUAGUACAUGAGGAUCACCCAUGUCAGGAUAUUGGAUAUGCCUUGGAAUACAUGUUUACAAGAAGGGACUAUAG |  |  | 0.023 | 0.0217
28 | GCCCUCGCUGAGGAUAUUAUCUGGCUCGAUUGAUAAGAAGGCAGUACAUGAGGAUCACCCAUGUGGUUCGUUCG |  |  | 0.0694 | 0.265

Row | Sequence | apparent Kd [1] [µM] | apparent Kd [2] [µM] | apparent Kd [3] [µM] | apparent Kd [4] [µM]
29 | UGUUGUAUUACAGGAUAUCUAUUAGUUUUUUUUAGAGAAGGGUAUUCACAUGAGGAUCACCCAUGUAUAUACGAGGAAGUUGUG | 0.0502 | 0.0517 |  | 
30 | AUCGGCAACACCAUGGUGGAUCCUGAGGAUAUGAAAAGCUACAUGAGGAUCACCCAUGUCCCGCGUCAGAAGGCAGGUUUGAUC | 0.138 | 0.017 |  | 
31 | GAUUAGCUUGGAGGAUAUGGUACGGGCAGCUAACCAGAAGGCCAAGAACAUGAGGAUCACCCAUGUGCCGUUGGCCAUGGGAGG |  |  | 0.0371 | 0.0132
32 | CGGUGUAGAGGAUAUACGUGAAUUUUGUUAUAUGAUAAUUUACAUGAGGAUCACCCAUGUAGAAGGCUAUAGCG |  |  | 0.0179 | 0.0181
33 | CAGCGCUGUCGAGAGGAUAUGCGGUGAUGGACAUGAGGAUCACCCAUGUUAGCGAUAGCAUUACUGUAGAAGGCUCUACAGCUGC | 0.0306 | 0.013 |  | 
34 | UUAUACGUUGAGGAUAUGUCAGUUAGUAUAUUUACAGAAGGCGAUACAUGAGGAUCACCCAUGUUUAUGGGCAU |  |  | 0.213 | 0.149
35 | AAUUUAAAGGGAGGAUAUACAUGAGGAUCACCCAUGUAAUCAUAUGAUAUUUUUUUUGUAUGAGUGUAGAAGGCCCAAAUAAAA |  |  | 0.00772 | 0.0093
36 | AGUACUACAGGAUAUACGAGGGAGGUCCACGUGAACCUUUUACAUGAGGAUCACCCAUGUAGAAGGGUAGUACA |  |  | 0.0683 | 0.0165
37 | UUUAUUAAUUAAUAUAAUAAGAUCACAUGAGGAUCACCCAUGUAGGAUAUCAGCUCGAUUAGAGCUGAGAAGGACAUAAUUAUA |  |  | 0.0348 | 0.11
38 | GUGUAGAUAUCAGGAUAUCUAUUUCCUACAUGAGGAUCACCCAUGUAGAUGAUCACCCAUGUAAAGGAGAAGGGAUAUCUAUAC | 0.192 | 0.156 |  | 
39 | CUUCGACAUGAGGAUCACCCAUGUCAGGAUAUUGUGUAUCGGGUGUUGGACGGAUAGGCAAGAAGGGAUGUGUG |  |  | 0.0347 | 0.0301
40 | UAGUAUAACGAAGGAUAUGGAUACAUGAGGAUCACCCAUGUAUUUUUUGUGAUUUUAAAAUUGAUCCAGAAGGUCGUAUAAUUA |  |  | 0.0236 | 0.0282
41 | CUUUUGUGAGGAUAUCAGUAGUAAAAGAAUAAAAUUACUACUGAGAAGGCACAUGAGGAUCACCCAUGUUCCUC |  |  | 0.0425 | 0.239
42 | AAAACAUGAGGAUCACCCAUGUAAAUAUCGGUUAAUUGUUGUGAGGAUAUACUAAAUUUUAAGAAGUAGAAGGCACUGGGUACA |  | 0.0239 |  | 
43 | CGUAUGUCAGGAUAUGCGUAUGCCGCCCAGAACGGGCAGCAGCAGAAGGGACAUGAGGAUCACCCAUGUUCGGG |  |  | 0.0683 | 0.0731
44 | AGAAAUUAGUGAGGAUAUGCAUAAAUUGUAGCUGCAGAAGGCACGGACCACAAGACAUGAGGAUCACCCAUGUGGUAUUUAGAU |  |  | 0.0299 | 0.0348
45 | AUCAGCUCGUCAGGAUAUACGUCACUGCGUCAGCAGUGUGGUAAGAUCACAUGAGGAUCACCCAUGUAGAAGGGACGAGCUGAA |  |  | 0.0143 | 0.267
46 | AGCUACGUUUCGUAGCAGCUAGGUGAGGAUAUUCAAAUUUUCACAUGAGGAUCACCCAUGUAUGUGAAGAAGGCGCCUAGAAAG | 0.00958 | 0.00544 |  | 
47 | CCAGGCGUAUAGGAUAUACGUGUCGAGUUCGCUGUAGAAGGAUACACAUGAGGAUCACCCAUGUUUGCCAGUGG |  |  | 0.0245 | 0.0212
48 | GUCAGCUCGUGAGGAUAUACAACACUGCUUCGGCAGUGUAUUAAGAUCACAUGAGGAUCACCCAUGUAGAAGGGACGAGCUGAU |  |  | 0.0118 | 0.0207
49 | GGGUACAUCGGAGGAUAUCAUGUAAAUACAUGAGGAUCACCCAUGUCGAUGGAGACAUCGGAGAUUGAGAAGGCCGAUGUACGG | 0.16 | 0.00904 |  | 
50 | AUCAUGUAAGGAUAUCUGACAUGUGACGAAAGUCACUGUUCAGAGAAGGUACAUGAGGAUCACCCAUGUAGAAC |  |  | 0.0722 | 0.133
51 | GCGUGUCAUGUAGGAUAUGACACAGGAAACUGGUCAGAAGGACAUGAGGAUCACCCAUGUAAAAUGUUCAAGAAUAACACAUGC |  |  | 0.0506 | 0.185
52 | CAUAUAGUUUGAGGAUAUUCAUGCACUGUAUACGGAGAAGGCAAACUAUCAUGUGGACAUGAGGAUCACCCAUGUAGUGACCAG | 0.0542 | 0.041 |  | 
53 | GCGUCAGAAUUAAUUGUGACAGACAGAAGGCAAUAGUAUGUGACCGACAUGAGGAUCACCCAUGUUGAGGAUAUGUAUUGACGC |  |  | 0.00526 | 0.00653
54 | AUCGUAACUUCGUGUCCACAUGAGGAUCACCCAUGUGCUACAAGAAGGGCCCGGGUCGGGUUAGGGCAGGAUAUUGUGUGCACA |  |  | 0.00915 | 0.0191
55 | UGGACCGAGCUGUCGGUUGACUCUUAGGAUAUGACAUGAGGAUCACCCAUGUGGGAUCUAAAUUGUCAGAAGGAGGGUUCUGGG |  |  | 0.283 | 0.0514
